Data: the EternaBench riboswitch data

How the values were obtained:
[1] = test system: MS2 coat protein; assay: apparent Kd, MS2 coat protein; higher = weaker binding; RNA-MaP array; tryptophan 2.4 mM where present; settings: designed as: OFF switch for tryptophan
Summary of the method: (§1)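 Stalled E. coli RNA polymerase transcribed the designs on Illumina sequencing-chip clusters. SNAP-549-labelled MS2 coat protein was titrated from 0.7 or 1.5 nM, doubling to 3 µM, without and then with constant ligand, in 100 mM Tris-HCl pH 7.5, 80 mM KCl, 4 mM MgCl2, BSA, DTT, yeast tRNA and Tween-20. Per-cluster binding curves were fitted to green signal normalised to red-channel RNA signal and control-cluster median Fmax. The apparent Kd is the median of the filtered fits.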

[2] = test system: MS2 coat protein; assay: apparent Kd, MS2 coat protein; higher = weaker binding; RNA-MaP array; theophylline 2 mM where present
Summary of the method: as §1

[3] = designed as: ON switch for theophylline, no ligand
[4] = ligand present: theophylline, designed as: ON switch for theophylline
[5] = designed as: OFF switch for theophylline, no ligand
[6] = ligand present: theophylline, designed as: OFF switch for theophylline

| Sequence | apparent Kd [2, 5] | apparent Kd [2, 6] | also measured |
| --- | --- | --- | --- |
| CGUAUUGGAAACAGUACGAGUGAUCCGGUCCGAGGACCGGUACGGCCGCCACUCGAAAAUAAAUAACAUGAGGAUCACCCAUGUA | – | – | apparent Kd ([1]; no ligand): 16.7 nM; apparent Kd ([1]; ligand present: tryptophan): 23.9 nM |
| UCGGUGCUCUACAUGAGGAUCACCCAUGUCCGAGGACCGGUACGGCCGCCACUCGCAAUCAAACAGACGUGGGCCAACUUUGCGU | – | – | apparent Kd ([1]; no ligand): 10.3 nM; apparent Kd ([1]; ligand present: tryptophan): 13.6 nM |
| AAUAACAUGAGGAUCACCCAUGUAAAAGAUACCAGAGUGAUGAUCCUCCCUUGGCAGCUUAACGCUGAUUGGAAACAAUCAGCGA | – | – | apparent Kd [2, 3]: 147 nM; apparent Kd [2, 4]: 225 nM |
| UAAAACAUGAGGAUCACCCAUGUAAUUGAUACCAGAGUGAUGAUCCUCCCUUGGCAGCAAAACGCUGAUUGAUUACAAUCAGCGA | – | – | apparent Kd [2, 3]: 54.3 nM; apparent Kd [2, 4]: 207 nM |
| UGACGAUACCUGGAUACCAGCGACAUGAGGAUCACCCAUGUAUGAGGAUCAGCCAUGUUAUGCCCUUGGCAGCCACGAAAGUCUU | 45.7 nM | 171 nM | – |
| GAUGAACUAUAUGAUACCAGACAACAUGAGGAUCACCCAUGUGAUAGUCGUCCUCUGCCUGUCCCUUGGCAGCGUAUAGUUUAUC | 40.6 nM | 102 nM | – |
| UCCUCCUCCGCAAGGAGGAGGAGUUGCGAUACCAGCACGGUAACGUGCCCUUGGCAGCGCACAUGAGGAUCACCCAUGUCAUGUU | 17.6 nM | 22.3 nM | – |
| UGACAUUGCUCAGAUACCAGACAUGAGGAUCACCCAUGUGCCAAAUACGUACAAAUAAAUGUCCCUUGGCAGCUGAGCAAUGUCU | 14.2 nM | 266 nM | – |
| AACCGAGGCUAUCCUCUAAGAAAAUGUGAUACCAGAAUAAUUUUAUUCCCUUGGCAGCAUGACAUGAGGAUCACCCAUGUGUCUU | – | – | apparent Kd [2, 3]: 187 nM; apparent Kd [2, 4]: 151 nM |
| ACUAGUUGUGCAGAUACCAGACAUGAGGAUCACCCAUGUUUGGGAUCUAAUGAUCAUCCUGUCCCUUGGCAGCUGUACAUCUAGA | 103 nM | 26.3 nM | – |
| UUGCAUAUCUUGGAUACCAGCACAUGAGGAUCACCCAUGUCCGCGGGAUAGCUCCAGAUGUGCCCUUGGCAGCCACAUGCACUUG | 10.2 nM | 26.4 nM | – |
| AGCCGAAACCUUGAUACCAGAUCAUGCUGCACAUGAGGAUCACCCAUGUCGUUAAACAUGGUCCCUUGGCAGCAAGUUAGGAUCU | – | – | apparent Kd [2, 3]: 76.4 nM; apparent Kd [2, 4]: 23.9 nM |
| AAACAUUGCUCAGAUACCAGACAUGAGGAUCACCCAUGUACCAAGGUACCCGAAAGGAAUGUCCCUUGGCAGCUGAGCAAUGAAA | 10.1 nM | 27.4 nM | – |
| ACCGCAGGUCCUGAUACCAGAGACAUGAGGAUCACCCAUGUCCGAUCGUCCUGCCUCAGGCUCCCUUGGCAGCAGGGCUUGUCCU | 14.3 nM | 27.1 nM | – |
| UCGUGUAAAACGGAUACCAGUGAGAAGGAUACAUGAGGAUCACCCAUGUGAGUUGAUCCACACCCUUGGCAGCUGUAUAUAUCUA | – | – | apparent Kd [2, 3]: 118 nM; apparent Kd [2, 4]: 706 nM |
| CGUAUCGUAACUGAUACCAGUGUACUGACAUGAGGAUCACCCAUGUUGGGUUUUGUUGUACACCCUUGGCAGCAGAAUCGAUACG | 67 nM | 103 nM | – |
| ACGACGCAUAGUGAUACCAGUAGAACAUGAGGAUCACCCAUGUCUGUUAUGUACAAAUACUGCCCUUGGCAGCACUAUGCGUCAG | – | – | apparent Kd [2, 3]: 9.79 nM; apparent Kd [2, 4]: 10.7 nM |
| CAUACUUUAUCCUAUGAGCCUAUUUGUGAUACCAGCAUCUAAAUUUGCCCUUGGCAGCACUUACAUGAGGAUCACCCAUGUUUUA | – | – | apparent Kd [2, 3]: 26.8 nM; apparent Kd [2, 4]: 40.7 nM |
| AGCGACAUGCGUGAUACCAGCUACAUGAGGAUCACCCAUGUGAGUAGGAAACUACUGUGUAGCCCUUGGCAGCACAGUGCAUGUC | 10.5 nM | 63.7 nM | – |
| ACUAACUAUAGUGAUACCAGACGUACAUGAGGAUCACCCAUGUUACAUUCUUGGUUAAAAGUCCCUUGGCAGCACGAUAAGUUCG | 9.74 nM | 9.5 nM | – |
| CCAUACGUAACUGAUACCAGUGUACUGACAUGAGGAUCACCCAUGUUGGGUUUUGUUGUACACCCUUGGCAGCAGAAUCGUAUGG | 69 nM | 101 nM | – |
| GAUGAACUAUUCGAUACCAGACCACAUGAGGAUCACCCAUGUGUGUUUCGUCCUUAGCCGGUCCCUUGGCAGCGAAUAGUUUAUC | 20.2 nM | 30.3 nM | – |
| AGACAUGUAAGAUAAAUGACUUAUACAGAUACCAGACUGUCUAAUGUCCCUUGGCAGCUGCAUAACAUGAGGAUCACCCAUGUAA | 28 nM | 26.1 nM | – |
| GAUGAUAUUGCAGAUACCAGACACAUGAGGAUCACCCAUGUCUCUGUGAUGUAGGAUUGUGUCCCUUGGCAGCUGCGAUAUCAUC | 229 nM | 91.3 nM | – |
| ACGUCCGGUUUACUCGUGGGCAUGGUCGAUACCAGUAUUUUAAUCUACCCUUGGCAGCGACAUGAGGAUCACCCAUGUGCGAAGA | 23.5 nM | 32.4 nM | – |
| GAGCUGAUGUAGGGUGGAUAUCCUUGAGAUACCAGUACAGAAAUGUACCCUUGGCAGCUCUUCCUUACAUGAGGAUCACCCAUGU | 18.7 nM | 23.1 nM | – |
